Reference: ChEMBL document CHEMBL1124216, “A novel class of potential central nervous system agents. 3-Phenyl-2-(1-piperazinyl)-5H-1-benzazepines” (1988)

Tests used:
Assay type in all cases: functional
Mus musculus [1] = test: Antimaximal electroshock seizure (MES) activity in mice after peroral administration of 100 mg/kg of compound; 0/5; details: route oral
Mus musculus [2] = test: Antiexploratory activity (EXPL) of mice determined by an antimex activity meter, 100 mg/kg of dose was administered perorally; No inhibition; details: route oral
Mus musculus [3] = test: Antitremorine activity(TRM) of mice after peroral administration of 100 mg/kg of compound; Moderate inhibition (51-71%); details: route oral
Mus musculus [4] = test: Antireserpine activity (RES) of mice after peroral administration of 100 mg/kg of compound; No inhibition; details: route oral
Mus musculus [5] = test: Antireserpine activity (RES) of mice after peroral administration of 100 mg/kg of compound; Slight inhibition (31-50%); details: route oral
Mus musculus [6] = test: Antitremorine activity(TRM) of mice after peroral administration of 100 mg/kg of compound; Slight inhibition (31-50%); details: route oral
Mus musculus [7] = test: Antitremorine activity(TRM) of mice after peroral administration of 100 mg/kg of compound; No inhibition; details: route oral
Mus musculus [8] = test: Antipentylene tetrazole activity was determined in mice when administered perorally; details: po
How it was run: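 Groups of five male Std-ddY mice received compound orally in 0.5% tragacanth, then pentylenetetrazole 175 mg/kg ip. Blockade of the tonic extensor component scored as anticonvulsant. ED50 was the dose protecting 50% of animals (Litchfield-Wilcoxon).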

Mus musculus [9] = test: Antimaximal electroshock seizure activity was determined in mice when administered perorally; details: po
Mus musculus [10] = test: Antiexploratory activity (EXPL) of mice determined by an antimex activity meter, 50 mg/kg of dose was administered perorally; No inhibition; details: route oral

Row | Structure (SMILES) | Activity (Mus musculus [1]) | inhibition in vivo at 100 mg/kg (Mus musculus [2]) [%] | inhibition in vivo at 100 mg/kg (Mus musculus [3]) [%] | inhibition in vivo at 100 mg/kg (Mus musculus [4]) [%] | inhibition in vivo at 100 mg/kg (Mus musculus [5]) [%] | inhibition in vivo at 100 mg/kg (Mus musculus [6]) [%] | inhibition in vivo at 100 mg/kg (Mus musculus [7]) [%] | ED50 (Mus musculus [8]) [mg/kg] | ED50 (Mus musculus [9]) [mg/kg] | inhibition in vivo at 50 mg/kg (Mus musculus [10]) [%]
1 | CCCc1ccc2c(c1)CC=C(c1ccccc1)C(N1CCN(CCO)CC1)=N2.Cl.Cl | 0 | < 30 | 51 | < 30 | – | – | – | – | – | –
2 | Cc1ccc(C2=CCc3ccccc3N=C2N2CCN(C)CC2)cc1.Cl.Cl | 0 | < 30 | – | – | 31 | 31 | – | – | – | –
3 | C1=C(c2ccccc2)C(N2CCN(c3ccccc3)CC2)=Nc2ccccc2C1 | 0 | < 30 | – | < 30 | – | – | < 30 | – | – | –
4 | NC(=O)N1CCN(C2=Nc3ccc(Cl)cc3CC=C2c2ccccc2)CC1 | 0 | < 30 | – | < 30 | – | – | < 30 | – | – | –
5 | Brc1ccc2c(c1)CC=C(c1ccccc1)C(N1CCN(c3ccccc3)CC1)=N2 | 0 | < 30 | – | < 30 | – | – | < 30 | – | – | –
6 | C1=C(c2ccccc2)C(N2CCNCC2)=Nc2ccccc2C1.O=C(O)/C=C/C(=O)O | 0 | < 30 | – | < 30 | – | – | < 30 | – | – | –
7 | O=C(CN1CCN(C2=Nc3ccc(Br)cc3CC=C2c2ccccc2)CC1)c1ccccc1 | 0 | < 30 | – | < 30 | – | – | < 30 | – | – | –
8 | Clc1ccc(C2=CCc3ccccc3N=C2N2CCNCC2)cc1.O=C(O)/C=C/C(=O)O | 0 | < 30 | – | < 30 | – | – | < 30 | – | – | –
9 | CCN1CCN(C2=Nc3ccc(C(C)C)cc3CC=C2c2ccccc2)CC1.O=C(O)/C=C/C(=O)O | 0 | < 30 | – | < 30 | – | 31 | – | – | – | –
10 | CCCc1ccc2c(c1)CC=C(c1ccccc1)C(N1CCN(CC)CC1)=N2.O=C(O)/C=C/C(=O)O | 0 | < 30 | – | < 30 | – | – | < 30 | – | – | –
11 | C=CCN1CCN(C2=Nc3ccc(Br)cc3CC=C2c2ccccc2)CC1 | 0 | < 30 | – | – | 31 | – | < 30 | – | – | –
12 | Clc1ccc2c(c1)CC=C(c1ccccc1)C(N1CCN(Cc3ccccc3)CC1)=N2 | 0 | < 30 | – | – | 31 | – | < 30 | – | – | –
13 | CN1CCN(C2=Nc3ccc(Br)cc3CC=C2c2ccc(Cl)cc2)CC1.Cl.Cl | 0 | < 30 | – | < 30 | – | – | < 30 | – | – | –
14 | CN1CCN(C2=Nc3ccccc3CC=C2c2cccc(C(F)(F)F)c2)CC1.O=C(O)/C=C/C(=O)O | 0 | < 30 | – | – | – | – | < 30 | – | – | –
15 | C1=C(c2ccccc2)C(N2CCOCC2)=Nc2ccccc2C1.Cl | 0 | < 30 | – | < 30 | – | – | < 30 | – | – | –
16 | Cc1ccc(C2=CCc3ccccc3N=C2N2CCN(CCO)CC2)cc1.Cl.Cl | 0 | < 30 | – | < 30 | – | – | < 30 | – | – | –
17 | NC(=O)N1c2ccccc2C=Cc2ccccc21 [CARBAMAZEPINE] | – | – | – | – | – | – | – | 10.3 | 13.3 | –
18 | C1=C(c2ccccc2)C(N2CCN(Cc3ccccc3)CC2)=Nc2ccccc2C1 | 0 | < 30 | – | – | – | – | < 30 | – | – | –
19 | Fc1ccc(C2=CCc3ccccc3N=C2N2CCN(Cc3ccccc3)CC2)cc1 | – | – | – | – | – | – | – | – | – | < 30

Row | Structure (SMILES) | Activity (Mus musculus [1]) | inhibition in vivo at 100 mg/kg (Mus musculus [2]) [%] | inhibition in vivo at 100 mg/kg (Mus musculus [3]) [%] | inhibition in vivo at 100 mg/kg (Mus musculus [4]) [%] | inhibition in vivo at 100 mg/kg (Mus musculus [5]) [%] | inhibition in vivo at 100 mg/kg (Mus musculus [6]) [%] | inhibition in vivo at 100 mg/kg (Mus musculus [7]) [%] | ED50 (Mus musculus [8]) [mg/kg] | ED50 (Mus musculus [9]) [mg/kg] | inhibition in vivo at 50 mg/kg (Mus musculus [10]) [%]
20 | Cl.Cl.OCCN1CCN(C2=Nc3ccc(Br)cc3CC=C2c2ccc(Cl)cc2)CC1 | 0 | < 30 | – | < 30 | – | – | < 30 | – | – | –
21 | O=C(CCN1CCN(C2=Nc3ccc(Br)cc3CC=C2c2ccccc2)CC1)c1ccccc1 | 0 | < 30 | – | < 30 | – | – | < 30 | – | – | –
22 | CC(C)c1ccc2c(c1)CC=C(c1ccccc1)C(N1CCN(C)CC1)=N2.O=C(O)/C=C/C(=O)O | 0 | < 30 | 51 | < 30 | – | – | – | – | – | –
23 | CC(C)c1ccc2c(c1)CC=C(c1ccccc1)C(N1CCN(CCO)CC1)=N2.Cl.Cl | 0 | < 30 | – | < 30 | – | – | < 30 | – | – | –
24 | Cl.Cl.OCCN1CCN(C2=Nc3cc(Cl)ccc3CC=C2c2ccccc2)CC1 | 0 | < 30 | 51 | < 30 | – | – | – | – | – | –
25 | O=C1NC(=O)C(c2ccccc2)(c2ccccc2)N1 [PHENYTOIN] | – | – | – | – | – | – | – | 3.7 | 7.9 | –
26 | Clc1ccc(C2=CCc3ccc(Cl)cc3N=C2N2CCNCC2)cc1.O=C(O)/C=C/C(=O)O | 0 | < 30 | 51 | – | 31 | – | – | – | – | –
27 | Cl.Cl.OCCN1CCN(C2=Nc3cc(Cl)ccc3CC=C2c2ccc(Cl)cc2)CC1 | 0 | < 30 | – | < 30 | – | – | < 30 | – | – | –
28 | COc1ccc(CN2CCN(C3=Nc4ccc(Br)cc4CC=C3c3ccccc3)CC2)cc1 | 0 | < 30 | – | < 30 | – | – | < 30 | – | – | –
29 | Clc1ccccc1C1=CCc2cc(Br)ccc2N=C1N1CCNCC1.O=C(O)/C=C/C(=O)O | 0 | < 30 | – | < 30 | – | – | < 30 | – | – | –
30 | CCN1CCN(C2=Nc3ccccc3CC=C2c2ccc(C)cc2)CC1.Cl.Cl | 0 | < 30 | – | < 30 | – | – | < 30 | – | – | –
31 | Brc1ccc2c(c1)CC=C(c1ccccc1)C(N1CCCCC1)=N2 | 0 | < 30 | – | – | 31 | – | < 30 | – | – | –
32 | CCN1CCN(C2=Nc3ccccc3CC=C2c2ccccc2Cl)CC1.Cl.Cl | 0 | < 30 | – | < 30 | – | 31 | – | – | – | –
33 | CCCc1ccc2c(c1)CC=C(c1ccccc1)C(N1CCN(C)CC1)=N2.Cl.Cl | 0 | < 30 | – | < 30 | – | – | – | – | – | –
34 | O=C(O)/C=C/C(=O)O.OCCN1CCN(C2=Nc3ccccc3CC=C2c2cccc(C(F)(F)F)c2)CC1 | 0 | < 30 | – | – | – | – | < 30 | – | – | –
35 | CN1CCN(C2=Nc3cc(Cl)ccc3CC=C2c2ccccc2)CC1.Cl.Cl | 0 | < 30 | 51 | < 30 | – | – | – | – | – | –
36 | Clc1ccccc1C1=CCc2ccccc2N=C1N1CCNCC1.O=C(O)/C=C/C(=O)O | 0 | < 30 | – | < 30 | – | – | < 30 | – | – | –
37 | Brc1ccc2c(c1)CC=C(c1ccccc1)C(N1CCNCC1)=N2.O=C(O)/C=C/C(=O)O | 0 | < 30 | – | – | 31 | – | – | – | – | –
